Our source for the AUC, concentration and F values is ChEMBL document CHEMBL1770119, “Synthesis and SAR of 4-(pyrazol-3-yl)-pyridines as novel c-jun N-terminal kinase inhibitors” (Bioorg Med Chem Lett, 2011).

As usually defined, the AUC is the area under the concentration-time curve, a measure of exposure. Low readings indicate low exposure, high ones high exposure.

What all share (type): ADME, organism-based
Data set [1] is described as follows: AUC in Sprague-Dawley rat at 2 mg/kg, po. The arrangement: dose 2 mg/kg, route oral. The settings on record: plasma. The method in brief: (§1)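 Sprague-Dawley rats (n = 3) given 1 mg/kg IV and 2 mg/kg oral gavage. Blood taken into EDTA tubes at 5, 15, 30 min and 1, 2, 4, 6, 8 h; plasma obtained by centrifugation. Plasma proteins precipitated with acetonitrile; drug measured by LC-MS/MS. Parameters derived by noncompartmental analysis.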

Data set [2] is described as follows: Drug level in brain of C57Bl6 mouse at 10 mg/kg, ip after 2 hrs. Further details: dose 10 mg/kg, route intraperitoneal. As to conditions: read-out: Drug uptake. The method in brief: (§2)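 C57Bl6 mice (n = 3) dosed 10 mg/kg intraperitoneally; blood and brain collected 2 h later. Plasma and brain mixed with acetonitrile (1:5 v:v or w:v); brain broken up by probe sonication. Drug measured by LC-MS/MS against standards in plasma or in blank brain matrix.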

Another data set relates to Rattus norvegicus. Kind of data set: Oral bioavailability in Sprague-Dawley rat at 2 mg/kg. The settings on record: in vivo. The method in brief:
as §1

A short description of data set [3]: Drug level in plasma of C57Bl6 mouse at 10 mg/kg, ip after 2 hrs. Further details: dose 10 mg/kg, route intraperitoneal. The settings on record: read-out: Drug uptake. An outline of the steps: as §2

As to `Cc1nc(C)n(-c2ccc(Nc3cc(-c4ccn(C)n4)c(Cl)cn3)cc2)n1`, the AUC in data set [1] came out at 7.1 µM·h. Besides, the values for the concentration at 2 h in data set [2] and in data set [3] were 5.3 µM and 10.4 µM, respectively. For the same molecule, in the data set with Rattus norvegicus, the F stood at 73%.
With `Cn1ccc(-c2cc(Nc3ccc(-n4cnc(N5CCOCC5)n4)cc3)ncc2Cl)n1`, the AUC in data set [1] was determined as 45 µM·h. Moreover, the concentration at 2 h came out at 3.5 µM in data set [2] and 6.6 µM in data set [3]. In the data set with Rattus norvegicus, this molecule gave an F of 75%.
In data set [1], `Cc1ccc(-c2ncn(-c3ccc(Nc4cc(-c5ccn(C)n5)c(F)cn4)cc3)n2)cn1` had an AUC of 10 µM·h. The concentration at 2 h in data set [2] stood at 10.3 µM; in data set [3], 9 µM. In the data set on Rattus norvegicus, this molecule came in with an F of 69%.
Taken in the same sequence, the figures for `Cn1ccc(-c2cc(Nc3ccc(-n4cnc(-c5ccccn5)n4)cc3)ncc2F)n1` were 14.9 µM·h, 0.74 µM, 3.3 µM and 73%.
Turning to `Cc1nc(C)n(-c2ccc(Nc3cc(-c4nn(C)cc4-c4ccc(F)cc4)ccn3)cc2)n1`, the AUC in data set [1] was 6 µM·h. In addition, the concentration at 2 h worked out at 1.4 µM in data set [2] and 9 µM in data set [3]. The molecule further registered a F with Rattus norvegicus of 51%.
